Legend:
[1] = 1-Octanol-water partition coefficient, log P of the compound after 90 mins; format: physicochemical
Method in brief: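 Partitioning between 1-octanol and water. Phase volume ratio and sample amount set so that the aqueous-layer absorbance fell mostly between 0.2 and 0.9 in a 1-cm cell. The aqueous concentration was read spectrophotometrically and the octanol concentration was taken by difference. P = C_octanol/C_H2O. At least triplicate determinations used different sample amounts, and the mean log P is reported.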

Streptococcus mutans [2] = assay: Antibacterial activity against Streptococcus mutans 6715 assessed as inhibition of plaque formation in human teeth at 10^-1 M after 24 hrs; format: functional; conditions: Streptococcus mutans, 6715, 24 h
Method in brief: (§1)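 Sterilized extracted human teeth were immersed in Me2SO solutions of compound for two 1-min periods, each followed by 1-min air exposure. Teeth were then washed in distilled water for 5 min and incubated anaerobically at 37° in sucrose-containing trypticase broth with S. mutans.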

Streptococcus mutans [3] = assay: Antibacterial activity against Streptococcus mutans 6715 assessed as inhibition of plaque formation in human teeth at 10^-1 M after 48 hrs; format: functional; conditions: Streptococcus mutans, 6715, 48 h; method in brief: as §1
Streptococcus mutans [4] = assay: Antibacterial activity against Streptococcus mutans 6715 assessed as inhibition of plaque formation in human teeth at 10^-2 M after 24 hrs; format: functional; conditions: Streptococcus mutans, 6715, 24 h; method in brief: as §1
Streptococcus mutans [5] = assay: Antibacterial activity against Streptococcus mutans 6715 assessed as inhibition of plaque formation in human teeth at 10^-2 M after 48 hrs; format: functional; conditions: Streptococcus mutans, 6715, 48 h; method in brief: as §1
Streptococcus mutans [6] = assay: Antibacterial activity against Streptococcus mutans 6715 assessed as growth inhibition at 10^-4 M after 24 hrs; format: functional; conditions: Streptococcus mutans, 6715, 24 h; read-out: GI
Method in brief: (§2)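 Test compounds as HCl salts were added in aqueous solution to sterile trypticase broth with 50% sucrose stock, then inoculated with a 24-hr culture of S. mutans 6715. Cultures were incubated anaerobically (Gaspak) at 37°. Bacterial growth was scored at 24 and 48 hr, with a solvent control run concurrently.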

Streptococcus mutans [7] = assay: Antibacterial activity against Streptococcus mutans 6715 assessed as growth inhibition at 10^-4 M after 48 hrs; format: functional; conditions: Streptococcus mutans, 6715, 48 h; read-out: GI; method in brief: as §2
Streptococcus mutans [8] = assay: Antibacterial activity against Streptococcus mutans 6715 assessed as growth inhibition at 10^-5 M after 24 hrs; format: functional; conditions: Streptococcus mutans, 6715, 24 h; read-out: GI; method in brief: as §2
Streptococcus mutans [9] = assay: Antibacterial activity against Streptococcus mutans 6715 assessed as growth inhibition at 10^-5 M after 48 hrs; format: functional; conditions: Streptococcus mutans, 6715, 48 h; read-out: GI; method in brief: as §2
Streptococcus mutans [10] = assay: Antibacterial activity against Streptococcus mutans 6715 assessed as growth inhibition at 10^-6 M after 24 hrs; format: functional; conditions: Streptococcus mutans, 6715, 24 h; read-out: GI; method in brief: as §2
Streptococcus mutans [11] = assay: Antibacterial activity against Streptococcus mutans 6715 assessed as growth inhibition at 10^-6 M after 48 hrs; format: functional; conditions: Streptococcus mutans, 6715, 48 h; read-out: GI; method in brief: as §2

logP at 1.5 h [1]	SMILES	inhibition at 100000 µM (Streptococcus mutans [2])	inhibition at 100000 µM (Streptococcus mutans [3])	inhibition at 10000 µM (Streptococcus mutans [4])	inhibition at 10000 µM (Streptococcus mutans [5])	inhibition of growth at 100 µM (Streptococcus mutans [6])	inhibition of growth at 100 µM (Streptococcus mutans [7])	inhibition of growth at 10 µM (Streptococcus mutans [8])	inhibition of growth at 10 µM (Streptococcus mutans [9])	inhibition of growth at 1 µM (Streptococcus mutans [10])	inhibition of growth at 1 µM (Streptococcus mutans [11])
1.63	O=Cc1ccc(O)c2ncccc12 [listing 1 of 2 here]	100%	80%	40%	40%						
1	OCc1ccc(O)c2ncccc12 [listing 1 of 2 here]	0%	0%								
2.26	CCOC(=O)Cc1ccc(O)c2ncccc12 [listing 1 of 2 here]	100%	80%	20%	0%						
	O=C(O)Cc1ccc(O)c2ncccc12 [listing 1 of 2 here]	0%	0%								
	COCc1ccc(O)c2ncccc12 [listing 1 of 2 here]					100%	80%	0%			
1.81	N#CCc1ccc(O)c2ncccc12 [listing 1 of 2 here]	80%	80%	0%	0%						
1.78	COCc1ccc(O)c2ncccc12 [listing 2 of 2 here]	80%	60%	20%	20%						
1.59	COC(=O)Cc1ccc(O)c2ncccc12 [listing 1 of 2 here]	100%	100%	20%	0%						
	COC(=O)Cc1ccc(O)c2ncccc12 [listing 2 of 2 here]					100%	100%	60%	0%	0%	0%
	CC(=O)c1ccc(O)c2ncccc12 [listing 1 of 2 here]					100%	100%	100%	0%	0%	0%
	N#CCc1ccc(O)c2ncccc12 [listing 2 of 2 here]					80%	20%	0%			
1.8	CC(=O)c1ccc(O)c2ncccc12 [listing 2 of 2 here]	100%	100%	60%	60%						
1.42	Oc1ccc(O)c2ncccc12 [listing 1 of 2 here]	60%	0%	0%	0%						
	Oc1ccc(F)c2cccnc12 [listing 1 of 2 here]					100%	100%	80%	0%	0%	0%
	Oc1ccc(I)c2cccnc12 [listing 1 of 2 here]					100%	100%	100%	60%	0%	0%
3.27	Oc1ccc(I)c2cccnc12 [listing 2 of 2 here]	100%	100%	80%	20%						
	Oc1ccc(O)c2ncccc12 [listing 2 of 2 here]					0%	0%				
	OCc1ccc(O)c2ncccc12 [listing 2 of 2 here]					0%	0%				
	Oc1cccc2cccnc12					100%	100%	100%	100%	0%	0%
	CCOC(=O)Cc1ccc(O)c2ncccc12 [listing 2 of 2 here]					100%	100%	100%	0%	0%	0%
2.3	Oc1ccc(F)c2cccnc12 [listing 2 of 2 here]	80%	80%	80%	60%						
	O=C(O)Cc1ccc(O)c2ncccc12 [listing 2 of 2 here]					0%	0%				
	O=Cc1ccc(O)c2ncccc12 [listing 2 of 2 here]					100%	100%	0%			

SMILES	logP at 1.5 h [1]	inhibition at 100000 µM (Streptococcus mutans [2])	inhibition at 100000 µM (Streptococcus mutans [3])	inhibition at 10000 µM (Streptococcus mutans [4])	inhibition at 10000 µM (Streptococcus mutans [5])	inhibition of growth at 100 µM (Streptococcus mutans [6])	inhibition of growth at 100 µM (Streptococcus mutans [7])	inhibition of growth at 10 µM (Streptococcus mutans [8])	inhibition of growth at 10 µM (Streptococcus mutans [9])	inhibition of growth at 1 µM (Streptococcus mutans [10])	inhibition of growth at 1 µM (Streptococcus mutans [11])
Oc1cccc2cccnc12 [OXYQUINOLINE]	1.94	100%	100%	0%	0%						

— ChEMBL document CHEMBL3272197, “Synthesis and in vitro evaluation of 8-hydroxyquinoline analogs as inhibitors of dental plaque” (J Med Chem, 1976)
